Results of several laboratories.
Protocols differ between the studies behind these lines.

| SMILES | test | test system | conditions | solubility |
| --- | --- | --- | --- | --- |
| CC#Cc1cncc(-c2ccc3c(c2)[C@@]2(N=C(C)C(N)=N2)[C@]2(CC[C@H](OC)CC2)C3)c1 | – | simulated gastric fluid | 25 °C, acidic | > 10000 µg/mL |
| O=C(O)Cc1ccccc1Nc1c(Cl)cccc1Cl | – | PBS | pH 7.4 | 199 µM |
| CCOc1ccc2cc(-c3nn(CC4CC4)c(N)c3C(N)=O)cnc2c1 | – | PBS | pH 6.5, 25 °C | 26.5 µM |
| Cc1ccc(F)cc1Nc1nc(NCc2ccccc2)c2ccccc2n1 | – | aqueous buffer | pH 5 | 5.6 µg/mL |
| Brc1ccc2c(c1)nc(N1CCNCC1)n2Cc1ccccc1 | shake flask | aqueous buffer | 20 h, pH 6.5, 25 °C | 105 µM |
| OCCOc1cccc2c(NCc3ccccc3)nc(N3CCOc4ccccc43)nc12 | – | aqueous buffer | pH 5 | 21.5 µg/mL |
| COC(=O)c1ccc2c(c1)nc(C1CCNCC1)n2Cc1ccccc1 | shake flask | aqueous buffer | 20 h, pH 6.5, 25 °C | 200 µM |
| CCc1nc2nc(C)cc(Nc3ccc(S(F)(F)(F)(F)F)cc3)n2n1 | nephelometry | aqueous buffer | pH 6.5 | 34 to 66 µM |
| COc1cccc(OC)c1-c1nc(C(=O)N[C@@H](CC(C)C)C(=O)O)cn1-c1cccc2ccccc12 | – | aqueous buffer | pH 5 | 103 µg/mL |
| COCc1nc2nc(C)cc(Nc3ccc(C(F)(F)F)cc3)n2n1 | nephelometry | aqueous buffer | pH 6.5 | 150 to 300 µM |
| CN1CCN(CC2CCN(c3nccc4[nH]c(-c5cccc(OCCN)c5)nc34)CC2)CC1 | shake flask | aqueous buffer | pH 6.5 | > 200 µM |
| CN1C(C(=O)Nc2ccccn2)=C(O)c2ccccc2S1(=O)=O | shake flask | aqueous buffer | 48 h, pH 6.5 | 7 to 9 µg/mL |
| Cc1nnc(CCCCCN)nn1.Cl | – | water | – | > 500000 µM |
| NCCCCNc1nc2cc(Cl)ccc2n1Cc1ccccc1 | shake flask | aqueous buffer | 20 h, pH 6.5, 25 °C | ≥ 200 µM |
| Cc1ccc(Nc2nc(NCc3ccccc3)c3ccccc3n2)cc1F | – | aqueous buffer | pH 7.4 | 0.05 µg/mL |
| CC(C)c1cccc2c(-c3ccccc3)cc(-c3ccc(-c4ccc(C(=O)O)cc4)[nH]3)nc12 | – | PBS | pH 7.4 | 71.6 µM |
| COc1ccnc(CNC(=O)c2cn(Cc3ccc(Cn4ccccc4=O)cc3)nc2C(F)(F)F)c1F | – | FaSSIF | 4 h, pH 6.5 | 20 µg/mL |
| CSc1nc2nc(C)cc(Nc3ccc(C(F)(F)F)cc3)n2n1 | nephelometry | aqueous buffer | pH 6.5 | 19 to 38 µM |
| CCOC(=O)c1ccc(O)cc1 | – | PBS | pH 7.4 | 1210 µg/mL |
| CCOc1ccc2cc(-c3nn(C4CCC4)c(N)c3C(N)=O)cnc2c1 | – | PBS | pH 6.5, 25 °C | 10.9 µM |
| O=C(NCCN1CCCC1)c1cc(-c2ccc(CN3CCOCC3)cc2)nc2ccc(F)cc12 | – | simulated gastric fluid | 4 h, pH 2, 37 °C, acidic | > 6490 µM |
| NCCCNc1nc2cc(Br)ccc2n1Cc1ccccc1 | shake flask | aqueous buffer | 20 h, pH 6.5, 25 °C | 100 µM |
| CN1CCN(CC2CCN(c3nccc4[nH]c(-c5cc(F)cc(F)c5)nc34)CC2)CC1 | shake flask | aqueous buffer | pH 6.5 | > 200 µM |
| CCOc1ccc2cc(-c3nn(C4CCCCC4)c(N)c3C(N)=O)ccc2n1 | – | PBS | pH 6.5, 25 °C | 88.9 µM |
| CCCn1nc(C(=O)N2CCCCC2)c2c1CCC(NCCN1CCCCC1)C2 (stereo not shown) | – | PBS | 16 h, pH 7.4 | 1740 µM |
| CC(C)CC(=O)N1CCC[C@H](COc2cccc3c2C(N)=NS(=O)(=O)N3)C1 | – | aqueous buffer | pH 7.1 | 240 µM |
| COc1c(Cl)cccc1Nc1nc(NCc2ccccc2)c2ccccc2n1 | – | aqueous buffer | pH 7.4 | 0.06 µg/mL |
| CCOc1ccc2cc(-c3nn(C(C)C)c(N)c3C(N)=O)cnc2c1 | – | PBS | pH 6.5, 25 °C | 99 µM |

| SMILES | test | test system | conditions | solubility |
| --- | --- | --- | --- | --- |
| c1ccc(CNc2nc(N3CCOc4ccccc43)nc3ccccc23)cc1 | – | aqueous buffer | pH 7.4 | 0.48 µg/mL |
| CN(C)CCCN1c2ccccc2Sc2ccc(Cl)cc21 | – | FaSSIF | 24 h, pH 7.4, 37 °C | 810 µg/mL |
| Cc1n(Cc2ccc3ccccc3n2)c2ccccc2[n+]1Cc1ccc2ccccc2n1.[Cl-] | – | water | – | > 500 µg/mL |
| COc1cccc2c(NCc3ccccc3)nc(N3CCNc4ccccc43)nc12 | – | aqueous buffer | pH 6.2 | 10.2 µg/mL |
| CNC(=O)c1ccc(N(Cc2ccc(C3CCCCC3)cn2)C(=O)[C@H]2CCN2S(=O)(=O)c2c(F)c(F)c(F)c(F)c2F)cc1O | – | simulated gastric fluid | – | 115 µg/mL |
| Cc1c(F)cccc1NC(=O)Nc1ccc(Cl)c(S(=O)(=O)[C@H]2CCCNC2)c1O | – | aqueous buffer | 4 h, pH 5 | 6 µg/mL |
| CCc1cc(O)ccc1-c1ccc2c(-c3nc4c([nH]3)CN(C(C)C)[C@H](C(=O)N3CC(N(C)C)C3)C4)n[nH]c2c1 | – | aqueous buffer | – | 13 µM |
| O=C(Nc1ccc(C(F)(F)F)cc1)N1CCC(Cc2cccc(Oc3ccc(C(F)(F)F)cn3)c2)CC1 | – | water | 48 h, 37 °C | 0.0016 µM |
| O=C(c1ccccn1)N(Cc1cccs1)C1(C(=O)NC2CCCCC2)CCCCC1 | – | aqueous buffer | pH 7.4 | 6.5 µg/mL |
| CC(C)C[C@H](NC(=O)[C@H](CCc1ccccc1)NC(=O)CN1CCOCC1)C(=O)N[C@@H](Cc1ccccc1)C(=O)N[C@@H](CC(C)C)C(=O)[C@@]1(C)CO1 | – | PBS | 24 h, pH 7.4, 37 °C | 1.56 µM |
| c1ccc(CNc2nc(N3CCNc4ccccc43)nc3ccccc23)cc1 | – | aqueous buffer | pH 5 | > 36 µg/mL |
| COC(=O)c1ccc(N)cc1 | – | PBS | pH 7.4 | 1800 µg/mL |
| CN(C)C1CN(Cc2ccc(NC(=O)c3ccc(OCCCl)c([N+](=O)[O-])c3)cc2C(F)(F)F)C1 | HPLC | water | 1 h | < 5 µg/mL |
| Cc1cc(Nc2ccc(Cl)cc2)n2nc(C(C)C)nc2n1 | nephelometry | aqueous buffer | pH 6.5 | 83 to 170 µM |
| COc1cc(F)c(S(=O)(=O)N2CCN(S(=O)(=O)c3cccc(N)c3)CC2)c(F)c1 | – | aqueous buffer | – | < 0.4 µg/mL |
| CC(=O)N[C@@H](CC(N)=O)C(=O)N[C@@H](CCCNC(=N)N)C(=O)N[C@@H](CC(C)C)C(=O)N[C@H]1CSSC[C@@H](C(=O)N[C@H](C(N)=O)[C@@H](C)O)NC(=O)[C@H](CCCNC(=N)N)NC(=O)[C@H](Cc2c[nH]cn2)NC(=O)[C@H](C)NC(=O)CNC(=O)[C@H](Cc2c[nH]c3ccccc23)NC(=O)[C@H](CC(=O)O)NC(=O)[C@H](CCC(N)=O)NC(=O)[C@H](Cc2c[nH]c3ccccc23)NC(=O)[C@H](C(C)C)NC1=O | – | PBS | pH 7.4 | 1050 µg/mL |
| Cc1ccc(-c2ccccc2C(=O)Nc2c(C)cccc2C(=O)O)cc1 | shake flask | aqueous buffer | 24 h, pH 6.5, 25 °C | 175 µM |
| CN1CCC(N2CCCN(c3nccc4[nH]c(-c5ccc(F)c(F)c5)nc34)CC2)CC1 | shake flask | aqueous buffer | pH 6.5 | > 200 µM |
| CC(C(=O)O)c1ccc(-c2ccccc2)c(F)c1 (stereo not shown) | – | PBS | pH 7.4 | 4490 µg/mL |
| NCC1CCN(c2nccc3[nH]c(-c4cccc(OC(F)(F)F)c4)nc23)CC1 | shake flask | aqueous buffer | pH 6.5 | > 200 µM |
| Brc1cccc2c(NCc3ccccc3)nc(NCc3ccccc3)nc12 | – | aqueous buffer | pH 6.2 | 0.13 µg/mL |
| N=C(N)NCc1ccc(NC(=O)c2ccc(C(=O)Nc3ccc(C4=CCN(C(=N)N)CC4)cc3)cc2)cc1 | shake flask | aqueous buffer | pH 7.4 | 171 µg/mL |
| Cc1cccc(F)c1N1CCC(N2Cc3cn(CC(C)(F)F)nc3N(Cc3ccccc3C(F)(F)F)C2=O)CC1 | – | aqueous buffer | pH 7.4 | 10 µM |
| CN(CCOc1ccc(CC2SC(=O)NC2=O)cc1)c1ccccn1 (stereo not shown) | – | aqueous buffer | pH 7.4 | ≥ 144 µM |
| CCCCCCCCO | – | PBS | 48 h, pH 7.4, 25 °C | 6000 µM |
| O=C(Nc1c2c(cc3c1CCC3)CCC2)NS(=O)(=O)/C=C/c1nccs1 | – | PBS | 24 h, pH 6.8, 37 °C | 646 µg/mL |
| CCOc1ccc2cc(-c3nn(C4CCCC4)c(N)c3C(N)=O)cnc2c1 | – | PBS | pH 6.5, 25 °C | 98.7 µM |
